# Published values collected from several papers.
# Each line is one published result; the experiments were not run side by side.
# Effect on: binding
# PIK3CB: Phosphatidylinositol 4,5-bisphosphate 3-kinase catalytic subunit beta isoform (PIK3CB, Homo sapiens, UniProt P42338)
# PIKFYVE: 1-phosphatidylinositol 3-phosphate 5-kinase (PIKFYVE, Homo sapiens, UniProt Q9Y2I7)
# IRAK3: Interleukin-1 receptor-associated kinase 3 (IRAK3, Homo sapiens, UniProt Q9Y616)
# mnmE: mnmE (Escherichia coli, UniProt P25522)
# UCK2: Uridine-cytidine kinase 2 (UCK2, Homo sapiens, UniProt Q9BZX2)
SMILES,target,method,pH,notes,Kd [nM]
Cc1ncsc1-c1ccc([C@H](C)NC(=O)[C@@H]2C[C@@H](O)CN2C(=O)[C@@H](NC(=O)CCCCCC(=O)N2CCC3(CC2)CCN(c2cncc(Nc4ncc(Cl)c(-c5cccc(-c6ccccc6)c5)n4)c2)C3=O)C(C)(C)C)cc1,"Phosphatidylinositol 5-phosphate 4-kinase type-2 beta (PIP4K2B, Homo sapiens, UniProt P78356)",,,,> 10000
C=CC(=O)N1CCC(C(=O)NCC(=O)N2CCN(c3nc(-c4cnc(N)nc4C(F)F)nc(N4CCOCC4)n3)CC2)CC1,PIK3CB,,,,0.85
CCCOc1ccc2[nH]c(C)c(/C=C/C(=O)c3ccncc3)c2c1,PIKFYVE,competition with immobilised ligand,,,6.5
c1cncc(-c2cccc(Nc3nccc(NC4CCCCC4)n3)c2)c1,IRAK3,competition with immobilised ligand,,,1400
Cc1[nH]c2ccc(OC(C)C)cc2c1/C=C/C(=O)c1ccncc1,PIKFYVE,competition with immobilised ligand,,,51
Nc1nc2c(c(=O)[nH]1)N1CN(c3ccc(C(=O)N[C@@H](CCC(=O)O)C(=O)O)cc3)C[C@H]1CN2,mnmE,ITC,pH 7.5,,310
Nc1ccn([C@@H]2O[C@H](CO)[C@@H](O)[C@H]2O)c(=O)n1,UCK2,fluorescence,,,3.7
Nc1nc(=O)c2c([nH]1)NC[C@@H](CNc1ccc(C(=O)N[C@@H](CCC(=O)O)C(=O)O)cc1)N2C=O,mnmE,ITC,pH 7.5,,200
COc1cc(Nc2ncc3c(n2)-c2ccc(Cl)cc2C(c2c(F)cccc2OC)=NC3)ccc1C(=O)O,IRAK3,,,lysate,2200
CN1c2c([nH]c(N)nc2=O)NC[C@@H]1CNc1ccc(C(=O)N[C@@H](CCC(=O)O)C(=O)O)cc1,mnmE,ITC,pH 7.5,,1100
C=CC(=O)N1CCC(C(=O)N(C)CC(=O)N2CCN(c3nc(-c4cnc(N)nc4C(F)F)nc(N4CCOCC4)n3)CC2)CC1,PIK3CB,,,,3.6
COc1ccc2[nH]c(C(=O)O)c(/C=C/C(=O)c3ccncc3)c2c1,PIKFYVE,competition with immobilised ligand,,,46
[N-]=[N+]=N[C@@H]1[C@H](O)[C@@H](CO)O[C@H]1n1ccc(=O)[nH]c1=O,UCK2,fluorescence,,,13.4
Cc1cnc(-c2ccc(-c3ccc(NC(=O)Nc4c(F)cc(F)cc4F)cc3F)c3c2C(=O)NC3)[nH]1,"Dual specificity mitogen-activated protein kinase kinase 1 (MAP2K1, Homo sapiens, UniProt Q02750)",competition with immobilised ligand,,,23
Cc1cc2nc3c(=O)[nH]c(=O)nc-3n(C[C@H](O)[C@H](O)[C@H](O)COP(=O)(O)OP(=O)(O)OC[C@H]3O[C@@H](n4cnc5c(N)ncnc54)[C@H](O)[C@@H]3O)c2cc1C,"LRP1 (Homo sapiens, UniProt Q07954)",,,lysate,43900
Nc1ncnc2c1ncn2[C@@H]1O[C@H](COP(=O)(O)OP(=O)(O)OC[C@H]2OC(O)[C@H](O)[C@@H]2O)[C@@H](O)[C@H]1O (stereo partly shown),"NAD-dependent histone deacetylase SIR2 (Saccharomyces cerevisiae S288c, UniProt P06700)",SPR,,,2950
